From PubChem
CXCR6 block: inhibitors of human CXCR6 receptor; O00574; CHO-K1 PathHunter CXCR6 beta-arrestin, luminescence; inhibition, % at 20 µM; actives 0.36% (n = 360,000); AID 602244; in the data active = inhibition above about 34%, passing the limit was not always enough;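 note: antagonist mode with CXCL16 agonist at 10 nM final; 0% = 10 nM CXCL16 with DMSO and 100% = unstimulated wells without agonist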
CCR6 antagonist: CCR6 (human) receptor antagonism | P51684 | CHO-K1 CCR6 PathHunter beta-arrestin, luminescence, CCL20-stimulated | inhibition, % at 20 µM | actives 0.49% (n = 340,000);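 active = compounds whose inhibition of the agonist-driven luminescence signal at 20 µM reaches about 50%, limit read from the data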;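 note: cells stimulated with CCL20 at 14 nM final; plate controls were DMSO with CCL20 for no effect and DMSO without agonist for full effect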
APJ ag: activates the human apelin receptor APJ; activation, % at 20 µM; actives 0.11% (n = 330,000); CHO-K1 APJ PathHunter beta-arrestin, luminescence; 0% DMSO wells, 100% apelin;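 active = activation more than six SD over the plate average, tested at 20 µM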;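 note: 0% = DMSO alone and 100% = apelin-13 at 10 nM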
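Test system: CHO-K1 APJ beta-arrestin complementation cell line | Compound: Single test compound dose, 20 µM final, 1% DMSO | Incubation: Compound 90 min 25 °C, reagent 1 h | Measured by: beta-gal luminescence | Read-out basis: APJ–arrestin association signal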
EBI2 block: EBI2 (human) antagonism; EBI2 beta-arrestin recruitment, luminescence, 7a,25-OHC stimulated; actives 0.81% (n = 360,000); inhibition, % at 5 µM; in the data active = inhibition above about 38%;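 note: enzyme fragment complementation signal reports receptor beta-arrestin coupling in cells; 0% = agonist plus DMSO wells and 100% = wells without agonist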
Target sequence (P32249 whole entry, looked up, the tested form may be a part): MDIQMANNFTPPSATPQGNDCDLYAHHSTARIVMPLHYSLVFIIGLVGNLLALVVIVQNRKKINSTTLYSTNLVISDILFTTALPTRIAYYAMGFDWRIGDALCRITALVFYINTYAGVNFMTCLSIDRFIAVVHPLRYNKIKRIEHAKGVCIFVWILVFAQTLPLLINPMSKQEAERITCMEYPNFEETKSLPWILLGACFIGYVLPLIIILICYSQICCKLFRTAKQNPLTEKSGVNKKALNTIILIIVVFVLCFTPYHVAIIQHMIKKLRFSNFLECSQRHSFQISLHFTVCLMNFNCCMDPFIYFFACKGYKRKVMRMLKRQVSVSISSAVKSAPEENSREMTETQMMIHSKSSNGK
APJ antag: antagonists of human APJ apelin receptor; P35414; actives 0.32% (n = 330,000); CHO-K1 APJ beta-arrestin complementation, luminescence; inhibition, % at 20 µM;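 active = inhibition above about 40% at 20 µM, limit read from the data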;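 note: cells challenged with 10 nM apelin-13 agonist together with compound; plate controls were apelin-13 plus DMSO wells for no effect and DMSO wells lacking apelin-13 for full effect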
EBI2 conf: EBI2 (human) antagonism, single concentration confirmation; EBI2 beta-arrestin luminescence, 7a,25-OHC antagonism; actives 29% (n = 2,400); inhibition, % at 5 µM; shares compounds with EBI2 block; AID 651997;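 active = inhibition of at least 50%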
EBI2 agonist: activates EBI2, counter-screen for EBI2 antagonists; shares compounds with EBI2 block; EBI2-expressing cells, agonist mode, luminescence, 60 min; 0% vehicle, 100% 7α,25-dihydroxycholesterol control; 2,400 tested, under 10 active; activation, % at 5 µM;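 active = activation of at least 50%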
bGal cs: inhibits E. coli beta-galactosidase, counter-screen for EBI2 antagonists. inhibition, % at 5 µM. shares compounds with EBI2 block. purified beta-galactosidase, luminescent Galacton Star, 15 min. actives 1% (n = 2,400);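 active = replicate-average signal at least 3 plate SD below neutral wells, shown as high inhibition, flagging enzyme-inhibiting false positives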;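 note: 0% = DMSO wells with enzyme and 100% = wells lacking enzyme; higher means stronger loss of beta-gal luminescence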
* marks the source's active call; other numbers are inactive results; . = not tested or not shown. A selection: hits, their analogues and other compounds. The true share with any hit is near 1.5%.

SMILES	CXCR6 block	CCR6 antagonist	APJ ag	EBI2 block	APJ antag	EBI2 conf	EBI2 agonist	bGal cs
CCOC(=O)c1[nH]c(=O)[nH]c1CNc1ccccc1C#N	5	7	-4	-8	8	.	.	.
O=C1C=C(c2cc3ccccc3o2)C[C@@H](c2ccc(F)cc2)C1	-7	26	-3	26	12	.	.	.
O=C(Nc1ccc(NC(=O)c2ccccc2Cl)nc1)c1ccco1	11	9	1	4	5	.	.	.
O=C(Nc1ccc(S(=O)(=O)N2CCCCC2)cc1)C1CC(=O)N(c2ccc(Cl)cc2)C1 (stereo unspecified)	0	-2	-1	89*	-7	56*	3	1
COC(=O)[C@H](CCSC)NC(=O)Cn1cnc2c(SC)nc(N)nc21	-1	7	-1	-8	5	.	.	.
COc1ccccc1CNC(=O)c1ccc2nc(N3CCOCC3)sc2c1	-13	14	-3	1	-6	.	.	.
CCN1CCN(CC(O)COc2cccc(OC)c2)CC1 (stereo unspecified)	-4	-9	0	-12	12	.	.	.
CS(=O)(=O)N(CC(=O)N1CCN(c2ccccc2F)CC1)c1cc(C(F)(F)F)ccc1Cl	3	10	5	65*	16	41	-1	-13
COC(=O)c1ccc(NS(=O)(=O)c2ccc(S(=O)(=O)N3CCOCC3)cc2)cc1	-6	9	-2	3	10	.	.	.
CCOC(=O)N1CCN(C(=O)c2cc3ccccc3o2)CC1	-7	-17	-3	64*	18	21	0	4
Clc1cccc(Nc2nc(-c3cccnc3)cs2)c1	-1	-7	0	48*	0	53*	0	7
CCOc1ccc(C(=O)N2CCCN(C(=O)c3ccc(OCC)cc3)CC2)cc1	-8	8	-4	45*	9	39	4	1
Cc1ccc(NC(=O)CNCc2cccs2)cc1Br	5	5	-4	4	1	.	.	.
CCCCCCn1nc(C(=O)N(CCOC)c2c(N)n(CCCC)c(=O)[nH]c2=O)c2ccccc2c1=O	2	14	-6	-2	-1	.	.	.
O=C(Nc1ccc(Nc2ccccc2)cc1)c1ccc(Cl)cc1	-1	0	0	4	2	.	.	.
CN1N=C(c2ccc(Cl)cc2)CC(c2ccc(Cl)cc2)C1=O (stereo unspecified)	-3	17	0	41	-2	.	.	.
CSc1cc(-c2ccc(Cl)cc2)c(C(=O)NC(C)C)s1	9	7	2	47*	-3	34	1	-1
O=C(/C=C/c1ccccc1)N1CCN(CCN2C(=O)c3cccc4cccc(c34)C2=O)CC1	10	19	-2	92*	-1	84*	-1	5
O=C(NCCN1CCN(C(=O)c2ccc(Br)cc2)CC1)c1ccc(Br)cc1	-8	-2	3	44*	15	22	-1	-6
CC(C)C[C@@H](CN1CCC[C@@H]1CN1C(=S)NC[C@@H]1Cc1ccccc1)N1C[C@H](Cc2ccc(O)cc2)N(CC2CCCCCC2)C1=S	-1	.	.	58*	.	17	-1	-10
CC1CCCC(C)N1CCNC(=O)CCc1nnc2n(Cc3ccccc3)c(=O)c3ccccc3n12 (stereo unspecified)	2	19	0	4	-18	.	.	.
Cc1ccc(N=C2NC(=O)/C(=C/c3cccnc3)S2)cc1C	1	15	1	47*	3	34	0	6
COc1ccc(S(=O)(=O)NC(=O)C2(C)CCN2C(=O)C2(c3ccccc3)CC2)cc1 (stereo unspecified)	-1	.	.	4	.	.	.	.
CC(=O)n1cc([C@H]2C=C(C(=O)N3CCN(Cc4ccc5c(c4)OCO5)CC3)O[C@@H](OCc3ccc(CO)cc3)C2)c2ccccc21	6	-4	-2	42	-13	.	.	.
Cc1ccc(NCC(=O)N2CCN(S(=O)(=O)c3ccccc3)CC2)cc1F	-14	15	-5	87*	-6	48	-1	-9
